We go through seven compounds from PubChem BioAssay.

The nature of experiment [1]: inhibitors of TNFa-induced NFkB p65 translocation, primary screen, imaging, HUVEC, MLSMR starter and 10KST1 sets (AID 438;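 active = inhibition above 20% together with a positive visual image hit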;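 also: compound added about 3h40 before a 20 min TNFalpha stimulation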;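 as to inhibition: signal is the nuclear over cytoplasmic p65 intensity ratio per well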). The note with it: HUVEC TNFa-induced p65 nuclear translocation; cell count: measured here: nuclei count (cytotoxicity indicator), at 2.08 µM; inhibition: at 2 µM, stronger effect = higher value, 0% TNFa-plus-vehicle, 100% no-TNFa wells.
Experiment [2] in a line: inhibitors of E-selectin induction by TNFa, primary screen, imaging, HUVEC, immunofluorescence, MLSMR starter and 10KST1 sets (AID 487;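 active = visually confirmed hit in the image check and inhibition above 20%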;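 as to inhibition: signal is fraction of cell area covered by stained E-selectin grains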;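 as to nuclei count: 100% = median nuclei count of all wells on the same plate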). Particulars: HUVEC TNFalpha-induced E-selectin immunofluorescence imaging, at 2 µM; inhibition: stronger effect = higher value; nuclei count: measured here: cell number, toxicity.
A short description of experiment [3]: DUSP6 inhibitors restoring Erk phosphorylation by chemical complementation, primary imaging in DUSP6-transfected HeLa (AID 609;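 active = compounds giving at least 50% inhibition in the cell-based MKP-3 phosphatase rescue imaging test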;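 as to inhibition: phospho-Erk level distribution per well compared with pooled transfected vehicle control wells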). The note with it: HeLa MKP-3 transfected, phospho-Erk imaging KS statistic, at 10 µM, cells stimulated with TPA for 15 min.
In experiment [4] the target is Dual specificity protein phosphatase 6 (Homo sapiens) (UniProt Q16828). The experiment is described as above. The note with it: HeLa MKP-3 transfected, phospho-Erk imaging KS statistic; at 10 µM; stronger effect = higher value; cells stimulated with TPA for 15 min.
In experiment [5] the target is Voltage-gated potassium channel subunit beta-2 (Rattus norvegicus) (UniProt P62483). Description: KvBeta enzyme negative modulators, primary screen, biochemical, NADPH fluorescence (AID 622;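 active = fluorescence slope higher than the sample average by over 3 SD, cut at about -0.22 in these data, passing the limit was not always enough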;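 also: slope of raw intensity against log time taken from 70 to 1610 s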). The note with it: recombinant KvBeta, 4-cyanobenzaldehyde reduction, at 10 µM, stronger effect = higher value.
Experiment [6] has the same target. Put plainly: KvBeta positive modulators, primary screen, biochemical, NADPH fluorescence (AID 623;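 active = NADPH fluorescence slope more negative than the mean of all samples by about 3 SD, 99.7% confidence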;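 also: fluorescence intensity change per second fitted from 20 to 320 s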). The note with it: Recombinant KvBeta, NADPH fluorescence decrease slope, 10 min; at 10 µM; stronger effect = lower value.
The target of experiment [7] is Muscarinic acetylcholine receptor M4 (Homo sapiens) (UniProt P08173). Put plainly: compounds altering M4/GIRK thallium flux, either direction, primary screen, M4 allosteric agonist project, cell-based, HEK293 M4/GIRK, BTC-AM (AID 625).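 Also: thallium influx through GIRK channels coupled to M4 in HEK293 cells with BTC-AM dye.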 The note with it: at 10 µM, actives lie on both sides. Summed up: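 Material: HEK293 cells with M4 receptor and GIRK channels; Times: cells overnight at 37 °C, BTC-AM loading 1 h, reads 2 min total; Technique: kinetic BTC-AM fluorescence sampled at 1 Hz, 10 s pre-addition baseline; Read-out basis: slope over 15–24 s of trace normalized to starting intensity; Controls: carbachol positive, DMSO negative.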

Experiment [8] is described as follows: inhibitors of larval lipid processing in zebrafish, primary screen, whole organism, PED6 fluorescence, gall bladder and intestine (AID 686;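 active = a full or partial loss of lipid-probe fluorescence in the fish gall bladder, intestine or both, judged by eye; inactive = no fluorescence loss, or compound toxic to the fish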;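 also: larvae 5 to 7 days old with five fish per well; signal comes from phospholipase A2 cleavage of quenched PED6 carried via bile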). Particulars: Zebrafish larvae PED6 lipid processing, fluorescence scoring; screened at 20 µM (by protocol). In outline: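 Incubation: overnight exposure of larvae to compound plus PED6 / Test system: live zebrafish larvae aged 5-7 days, whole organism / Amount: 5 larvae per well / Read-out basis: visual per-well fluorescence inhibition score / Signal: visual fluorescence microscopy scoring of gall bladder, gut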

A short description of experiment [9]: inhibitors of Chlamydomonas gravitaxis, primary screen, whole organism, Chlamydomonas reinhardtii, WT vs cilia-less mutant, absorbance, 96-well (AID 463189;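 active = inhibition at or above 50% relative to wild type and mutant plate controls; inactive = inhibition below 50%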;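 also: 0% = wild type cc124 cells in DMSO and 100% = ciliumless bld1 mutant cells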). Particulars: OD600 absorbance, 2 days, at 10 µM, stronger effect = higher value.
[10] abbreviates: measured here: cell density z-score.
[11] abbreviates: measured here: nuclear c-Myc green intensity z-score.
[12] abbreviates: measured here: nuclear pErk red intensity z-score, stronger effect = higher value.

Structures are written as SMILES. The source made the active and inactive calls.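 The calls were made as follows, unless noted: active = fluorescence slope after compound addition differing from the mean of all tested samples at 99.7% confidence, mostly higher but some lower; inactive = the rest.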

Sequence of Muscarinic acetylcholine receptor M4 (Homo sapiens) (P08173 whole entry, looked up): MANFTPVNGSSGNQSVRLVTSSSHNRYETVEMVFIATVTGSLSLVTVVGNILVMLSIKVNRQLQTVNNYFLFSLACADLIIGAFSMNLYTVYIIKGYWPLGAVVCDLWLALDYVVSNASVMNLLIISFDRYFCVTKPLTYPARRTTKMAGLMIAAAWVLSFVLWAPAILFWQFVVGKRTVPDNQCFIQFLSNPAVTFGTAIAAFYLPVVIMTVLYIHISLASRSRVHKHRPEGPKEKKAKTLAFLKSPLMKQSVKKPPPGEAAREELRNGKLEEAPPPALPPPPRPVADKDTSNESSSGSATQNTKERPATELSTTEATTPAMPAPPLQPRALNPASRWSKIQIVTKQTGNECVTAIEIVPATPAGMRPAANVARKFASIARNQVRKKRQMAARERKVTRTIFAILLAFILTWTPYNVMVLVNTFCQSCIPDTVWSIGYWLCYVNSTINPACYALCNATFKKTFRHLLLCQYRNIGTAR
Sequence of Voltage-gated potassium channel subunit beta-2 (Rattus norvegicus) (P62483 whole entry, looked up): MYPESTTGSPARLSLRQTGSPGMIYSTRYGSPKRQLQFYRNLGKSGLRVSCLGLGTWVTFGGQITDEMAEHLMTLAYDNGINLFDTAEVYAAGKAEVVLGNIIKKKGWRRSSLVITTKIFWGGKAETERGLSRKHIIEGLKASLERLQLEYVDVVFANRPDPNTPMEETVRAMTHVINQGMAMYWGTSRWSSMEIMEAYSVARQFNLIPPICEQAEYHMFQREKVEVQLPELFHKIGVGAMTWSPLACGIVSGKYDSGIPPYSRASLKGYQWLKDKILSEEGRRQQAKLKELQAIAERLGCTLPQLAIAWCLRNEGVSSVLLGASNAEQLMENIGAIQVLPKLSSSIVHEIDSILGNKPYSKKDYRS
Sequence of Dual specificity protein phosphatase 6 (Homo sapiens) (Q16828 whole entry, looked up): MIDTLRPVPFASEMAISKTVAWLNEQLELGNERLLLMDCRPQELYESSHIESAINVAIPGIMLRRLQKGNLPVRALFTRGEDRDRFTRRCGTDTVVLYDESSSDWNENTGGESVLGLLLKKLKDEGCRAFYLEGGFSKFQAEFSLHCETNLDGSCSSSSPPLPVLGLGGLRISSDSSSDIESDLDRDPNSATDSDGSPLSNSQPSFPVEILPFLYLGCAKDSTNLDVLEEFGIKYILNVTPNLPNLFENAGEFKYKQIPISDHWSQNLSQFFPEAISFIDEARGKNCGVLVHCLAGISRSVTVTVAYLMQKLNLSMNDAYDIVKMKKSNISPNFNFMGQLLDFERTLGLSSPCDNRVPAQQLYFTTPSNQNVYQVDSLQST

With `O=C(O)c1cc2sccc2s1`, the cell count in experiment [1] came out at 643. The inhibition in [1] was 0% (inactive); in experiment [2] it was 23.1% (inactive); in experiment [4] it was -6.48% (inactive); in [9] it was -3.38% (inactive). The nuclei count in experiment [2] turned out to be 160%. Also, the z-score was 0.481 in experiment [3] (setting [10]), -0.0742 in experiment [3] (setting [11]) and -0.912 in experiment [3] (setting [12]). Further, the fluorescence slope is -0.465 (inactive) in experiment [5] and 0.005 (inactive) in experiment [7]. In experiment [6], the NADPH fluorescence slope is -2.7e-05 (inactive). Further, in experiment [8], the outcome was inactive.
With `Nc1nnnn1/N=C/c1cccc(Oc2ccccc2)c1`, the cell count in experiment [1] came to 539. The inhibition in experiment [1] is -12.1% (inactive); in experiment [2] it was 65.8% (inactive); in [4] it was 21% (inactive); in experiment [9], 13.4% (inactive). For the same compound, the nuclei count in experiment [2] is 88.7%. The z-score in [3] (setting [10]) was 1.62; in experiment [3] (setting [11]), -1.31; in experiment [3] (setting [12]) it was -1.66. In addition, the fluorescence slope in experiment [5] was -0.523 (inactive); in experiment [7], 0.00678 (inactive). Moreover, in experiment [6], the NADPH fluorescence slope is -1.8e-05 (inactive). Also, the compound was classed as inactive in [8].
For the compound `COc1ccc(-n2ncc3c(N4CCC(C(N)=O)CC4)ncnc32)cc1`, the cell count in experiment [1] was found to be 602. Also, the inhibition in [1] is -18.6% (inactive); in [2], -114% (inactive); in experiment [4], 13.4% (inactive); in [9], -0.327% (inactive). This compound showed a nuclei count in experiment [2] of 159%. The z-score in [3] (setting [10]) was 0.0865; in experiment [3] (setting [11]), 1.24; in experiment [3] (setting [12]) it was -0.312. Further, the fluorescence slope is -0.385 (inactive) in experiment [5] and 0.00675 (inactive) in experiment [7]. Besides, in [6], the NADPH fluorescence slope is -6.8e-05 (inactive). In addition, the result in experiment [8] was inactive.
In the case of `COc1ccc(N2CC(=O)N(c3ccc(OC)c(OC)c3)CC2=O)cc1OC`, the cell count in [1] is 400. Moreover, the inhibition in experiment [1] is -5.7% (inactive); in [2], -94.2% (inactive); in experiment [4], 3.42% (inactive); in experiment [9] it was 18.5% (inactive). Further, the nuclei count in experiment [2] was found to be 142%. The z-score in [3] (setting [10]) is -0.173; in [3] (setting [11]), -2.28; in experiment [3] (setting [12]), 1.66. The fluorescence slope in [5] was -0.477 (inactive); in experiment [7] it was 0.00438 (inactive). Moreover, the NADPH fluorescence slope in experiment [6] was -5.2e-05 (inactive). In experiment [8], the call was inactive.
In the case of `CC1(C)CC(=O)C(C=Nc2ccc(Cl)cn2)=C(O)C1`, in [1], the cell count turned out to be 493. The inhibition is -2.2% (inactive) in [1], -68.2% (inactive) in [2], 15.9% (inactive) in [4] and 35.7% (inactive) in experiment [9]. In experiment [2], this compound returned a nuclei count of 114%. Further, the z-score in [3] (setting [10]) is 0.174; in experiment [3] (setting [11]) it was -1.57; in [3] (setting [12]), 0.727. Further, the fluorescence slope in experiment [5] was -0.464 (inactive); in experiment [7], 0.0108 (inactive). Besides, the NADPH fluorescence slope in experiment [6] is -2.5e-06 (inactive). In addition, the call in experiment [8] was inactive.
On to `Nc1nc2n(n1)C(c1cccs1)CC(c1ccc(Br)cc1)N2` (stereo unspecified), for which the cell count in [1] came out at 409. For the same compound, the inhibition was -1% (inactive) in experiment [1], -13.7% (inactive) in experiment [2], 5.65% (inactive) in [4] and 21.9% (inactive) in experiment [9]. In experiment [2], this compound returned a nuclei count of 149%. The z-score was -0.806 in experiment [3] (setting [10]), 0.38 in experiment [3] (setting [11]) and 0.438 in experiment [3] (setting [12]). Also, the fluorescence slope in experiment [5] is -0.443 (inactive); in experiment [7] it was 0.0057 (inactive). Further, in [6], the NADPH fluorescence slope was -9.3e-05 (inactive). The compound was called inactive in [8].
In the case of `O=C(CN1C(=O)c2ccccc2C1=O)OCN1C(=O)c2ccccc2C1=O`, the cell count in experiment [1] stood at 494. The inhibition in [1] was -4.5% (inactive); in experiment [2], -52.7% (inactive); in [4], 3.97% (inactive); in experiment [9], -6.56% (inactive). Moreover, in experiment [2], the nuclei count turned out to be 125%. For the same compound, the z-score is 0.289 in experiment [3] (setting [10]), 0.0514 in experiment [3] (setting [11]) and -0.238 in experiment [3] (setting [12]). Further, the fluorescence slope in experiment [5] is -0.348 (inactive); in experiment [7], 0.00658 (inactive). In addition, in experiment [6], the NADPH fluorescence slope is -2.7e-06 (inactive). The compound was classed as inactive in experiment [8].
